From ChEMBL document CHEMBL4477174, “Valencene from the Rhizomes of Cyperus rotundus Inhibits Skin Photoaging-Related Ion Channels and UV-Induced Melanogenesis in B16F10 Melanoma Cells” (J Nat Prod, 2016)
Values belong to the compound of their own block, whether it stands above or below them.

Legend:
[1] = target: Transient receptor potential cation channel subfamily V member 1 (Homo sapiens) (UniProt Q8NER1); assay: Antagonist activity at human TRPV1 expressed in HEK293T cells assessed as capsaicin-induced inward transient currents at 90 uM and -60 mV by whole cell patch-clamp method relative to control; assay type: cell-based; design: scale not given: the % may be the effect or the level left
How it was run: (§1)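 Whole-cell patch clamp, with TRPV1 current evoked by 1 μM capsaicin. Current was compared before and after 90 μM test agent using mean I−V curves, read at −60 mV. Remaining current was normalized to the steady-state peak current before treatment (100%), reported as mean ± SEM, n = 3–6.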

[2] = target: Calcium release-activated calcium channel protein 1 (Homo sapiens) (UniProt Q96D31); assay: Antagonist activity at human ORAI1 expressed in HEK293T cells assessed as […]-induced inwardly rectifying current at 90 uM and -120 mV by whole cell patch-clamp method relative to control; assay type: cell-based; design: scale not given: the % may be the effect or the level left
B16-F10 [3] = assay: Inhibition of UV-induced melanogenesis in mouse B16F10 cells assessed as reduction in melanin level pretreated at 7.5 ug/ml prior to UVB exposure measured after 48 hrs by spectrophotometric method; assay type: functional; design: scale not given: the % may be the effect or the level left
How it was run: (§2)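 B16F10 murine melanoma cells were pretreated with test agent (7.5 or 15 μg/mL; reference ORAI1 inhibitor 3 μg/mL) before UVB exposure. Melanin content was measured 48 h later.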

Homo sapiens [4] = species on record: Homo sapiens; assay: Inhibition of SOCE signalling in human Jurkat-T cells assessed as reduction in alpha-CD3 induced cytoplasmic calcium concentration at 10 uM measured at every 2 sec interval by Fura-2 dye based fluorimetric analysis; assay type: cell-based; design: scale not given: the % may be the effect or the level left
[5] = target: Calcium release-activated calcium channel protein 1 (Homo sapiens) (UniProt Q96D31); assay: Antagonist activity at human ORAI1 expressed in HEK293T cells assessed as inhibition of […] induced inwardly rectifying current at 30 uM and -120 mV by whole cell patch-clamp method; assay type: cell-based
B16-F10 [6] = assay: Cytotoxicity in mouse B16F10 cells at <15 ug/ml measured after 48 hrs by MTT assay; assay type: cell-based; settings: b16-f10, 48 h
[7] = target: Calcium release-activated calcium channel protein 1 (Homo sapiens) (UniProt Q96D31); assay: Antagonist activity at human ORAI1 expressed in HEK293T cells assessed as inhibition of […]-induced inwardly rectifying current at 90 uM and -120 mV by whole cell patch-clamp method relative to control; assay type: cell-based
Homo sapiens [8] = species on record: Homo sapiens; assay: Inhibition of SOCE signalling in human Jurkat-T cells assessed as reduction in alpha-CD3 induced cytoplasmic calcium concentration measured at every 2 sec interval by Fura-2 dye based fluorimetric analysis; assay type: cell-based
[9] = target: Transient receptor potential cation channel subfamily V member 1 (Homo sapiens) (UniProt Q8NER1); assay: Antagonist activity at human TRPV1 expressed in HEK293T cells assessed as inhibition of capsaicin-induced inward transient currents at 90 uM and -60 mV by whole cell patch-clamp method relative to control; assay type: cell-based; how it was run: as §1
B16-F10 [10] = assay: Inhibition of UV-induced melanogenesis in mouse B16F10 cells assessed as reduction in melanin level pretreated at 15 ug/ml prior to UVB exposure measured after 48 hrs by spectrophotometric method; assay type: functional; design: scale not given: the % may be the effect or the level left; how it was run: as §2
Homo sapiens [11] = species on record: Homo sapiens; assay: Inhibition of SOCE signalling in human Jurkat-T cells assessed as reduction in alpha-CD3 induced cytoplasmic calcium concentration at 30 uM measured at every 2 sec interval by Fura-2 dye based fluorimetric analysis; assay type: cell-based; design: scale not given: the % may be the effect or the level left
B16-F10 [12] = assay: Inhibition of UV-induced melanogenesis in mouse B16F10 cells assessed as reduction in melanin level pretreated with compound prior to UVB exposure measured after 48 hrs by spectrophotometric method; assay type: functional, cell-based; how it was run: as §2
[13] = target: Calcium release-activated calcium channel protein 1 (Homo sapiens) (UniProt Q96D31); assay: Antagonist activity at human ORAI1 expressed in HEK293T cells assessed as inhibition of […]-induced inwardly rectifying current at 10 uM and -120 mV by whole cell patch-clamp method; assay type: cell-based
[14] = target: Calcium release-activated calcium channel protein 1 (Homo sapiens) (UniProt Q96D31); assay: Antagonist activity at human ORAI1 expressed in HEK293T cells assessed as inhibition of […]-induced inwardly rectifying current at -120 mV by whole cell patch-clamp method; assay type: cell-based
Homo sapiens [15] = species on record: Homo sapiens; assay: Inhibition of SOCE signalling in human Jurkat-T cells assessed as reduction in alpha-CD3 induced cytoplasmic calcium concentration at 50 uM measured at every 2 sec interval by Fura-2 dye based fluorimetric analysis; assay type: cell-based; design: scale not given: the % may be the effect or the level left
B16-F10 [16] = assay: Cytotoxicity in mouse B16F10 cells at <3 ug/ml measured after 48 hrs by MTT assay; assay type: cell-based; settings: b16-f10, 48 h

Sequence of Transient receptor potential cation channel subfamily V member 1 (Homo sapiens) (Q8NER1 whole entry): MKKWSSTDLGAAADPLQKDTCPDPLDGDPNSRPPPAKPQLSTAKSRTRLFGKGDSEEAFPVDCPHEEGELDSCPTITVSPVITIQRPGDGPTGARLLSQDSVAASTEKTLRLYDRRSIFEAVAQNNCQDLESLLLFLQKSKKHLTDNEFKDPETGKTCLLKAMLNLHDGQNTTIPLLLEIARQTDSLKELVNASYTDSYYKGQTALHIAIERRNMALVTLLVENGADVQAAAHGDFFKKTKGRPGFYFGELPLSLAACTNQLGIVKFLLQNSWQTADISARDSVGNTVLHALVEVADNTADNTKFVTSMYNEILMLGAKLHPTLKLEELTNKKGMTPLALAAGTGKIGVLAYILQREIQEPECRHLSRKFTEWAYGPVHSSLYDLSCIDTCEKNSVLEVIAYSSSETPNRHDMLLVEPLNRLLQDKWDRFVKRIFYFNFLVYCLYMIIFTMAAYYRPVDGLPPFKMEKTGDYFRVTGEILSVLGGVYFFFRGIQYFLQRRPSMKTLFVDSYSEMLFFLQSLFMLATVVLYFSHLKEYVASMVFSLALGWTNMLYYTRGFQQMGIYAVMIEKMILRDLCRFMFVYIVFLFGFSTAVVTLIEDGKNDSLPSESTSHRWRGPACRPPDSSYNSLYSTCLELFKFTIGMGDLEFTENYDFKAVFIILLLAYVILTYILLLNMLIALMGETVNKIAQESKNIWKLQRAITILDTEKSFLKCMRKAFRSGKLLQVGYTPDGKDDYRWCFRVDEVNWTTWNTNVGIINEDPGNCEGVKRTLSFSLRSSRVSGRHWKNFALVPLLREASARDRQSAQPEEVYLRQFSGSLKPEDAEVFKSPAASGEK
Sequence of Calcium release-activated calcium channel protein 1 (Homo sapiens) (Q96D31 whole entry, looked up): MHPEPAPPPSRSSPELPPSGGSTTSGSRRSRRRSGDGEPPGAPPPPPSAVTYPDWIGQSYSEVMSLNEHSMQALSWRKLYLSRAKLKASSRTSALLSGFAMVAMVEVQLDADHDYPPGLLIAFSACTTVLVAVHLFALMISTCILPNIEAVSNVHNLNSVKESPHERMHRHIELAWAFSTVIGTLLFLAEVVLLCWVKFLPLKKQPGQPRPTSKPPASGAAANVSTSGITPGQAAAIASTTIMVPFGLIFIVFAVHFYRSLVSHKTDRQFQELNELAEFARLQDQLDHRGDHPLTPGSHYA

Structure (SMILES): C=C(C)[C@@H]1CCC2=CC(=O)C[C@@H](C)[C@]2(C)C1
Activity [1]: 176% | Activity [2]: 53%

Structure (SMILES): C=C(C)[C@@H]1CCC2=CCC[C@@H](C)[C@]2(C)C1
Activity [1]: 31% | Activity (B16-F10 [3]): 94.82% | Activity (Homo sapiens [4]): 53% | inhibition [5]: 45% | Activity (B16-F10 [6]): Non-Toxic | inhibition [7]: 94 to 95% | Activity (Homo sapiens [8]): Dose-dependent effect | inhibition [9]: 69% | Activity [2]: 5% | Activity (B16-F10 [10]): 82.66% | Activity (Homo sapiens [11]): 75% | Activity (B16-F10 [12]): Dose-dependent effect | inhibition [13]: 13% | inhibition [14]: Dose-dependent effect | Activity (Homo sapiens [15]): 85%

Structure (SMILES): C=C(C)[C@@H]1CC[C@@]2(C)CCC(=O)C(C)=C2C1
Activity [1]: 94% | Activity [2]: 50%

Structure (SMILES): Cc1nnsc1C(=O)Nc1ccc(-n2nc(C(F)(F)F)cc2C(F)(F)F)cc1
Activity (B16-F10 [16]): Non-Toxic

Other lines, results leading:

Activity [1]: 45% | Activity [2]: 44%
Structure (SMILES): C=C1CC[C@H]2O[C@]2(C)CC[C@@H]2[C@@H]1CC2(C)C

Activity [1]: 115% | Activity [2]: 79%
Structure (SMILES): C=C1C2CCC(C2)C1(C)C (centres undefined)
